Measurements as given in article PMC5689172 (Biochemistry and Biophysics Reports, 2016).
Values after ≈ are worked out from the molar mass of the structure shown. Read-outs that look alike come from different tables or passages of the source.

Experiments:
S. aureus ATCC 25923 = test: Antimicrobial activity, agar dilution method; type: cell-based; settings: Staphylococcus aureus, ATCC25923
How it was run: (§1)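 Test compound in DMSO, mixed with Mueller–Hinton broth, two-fold serially diluted, and incorporated into MH agar at final 0.25–256 μg/mL. Agar with 0.5% DMSO served as reagent control. Organisms were grown overnight in MH broth at 37 °C, diluted in normal saline to 0.5 McFarland (1.5×10⁸ CFU/mL), and inoculated onto plates. Plates were incubated at 37 °C for 24–48 h, then MIC was recorded.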

[1] = system: S. Choleraesuis ATCC 10708; test: Antimicrobial activity, agar dilution method; type: cell-based; settings: Salmonella enterica, ATCC10708|CHOLERAESUIS
How it was run: as §1

[2] = system: A. xylosoxidans ATCC 27061; test: Antimicrobial activity, agar dilution method; type: cell-based; settings: Achromobacter xylosoxidans, ATCC27061
How it was run: as §1

S. Enteritidis = test: Antimicrobial activity, agar dilution method; type: cell-based; settings: Salmonella enterica
How it was run: as §1

S. marcescens ATCC 8100 = test: Antimicrobial activity, agar dilution method; type: cell-based; settings: Serratia marcescens, ATCC8100
How it was run: as §1

M. luteus ATCC 10240 = test: Antimicrobial activity, agar dilution method; type: cell-based; settings: Micrococcus luteus, ATCC10240
How it was run: as §1

L. monocytogenes = test: Antimicrobial activity, agar dilution method; type: cell-based; settings: Listeria monocytogenes
How it was run: as §1

B. subtilis ATCC 6633 = test: Antimicrobial activity, agar dilution method; type: cell-based; settings: Bacillus subtilis, ATCC6633
How it was run: as §1

[3] = system: K. pneumoniae ATCC 700603; test: Antimicrobial activity, agar dilution method; type: cell-based; settings: Klebsiella pneumoniae, ATCC700603
How it was run: as §1

[4] = system: S. putrefaciens ATCC 8071; test: Antimicrobial activity, agar dilution method; type: cell-based; settings: Shewanella putrefaciens, ATCC8071
How it was run: as §1

P. aeruginosa ATCC 27853 = test: Antimicrobial activity, agar dilution method; type: cell-based, Pseudomonas aeruginosa
How it was run: as §1

Cytotoxicity, MTT assay = type: cell-based; settings: human, MRC-5 cells (normal embryonic lung cell line)
B. cereus = test: Antimicrobial activity, agar dilution method; type: cell-based; settings: Bacillus cereus
How it was run: as §1

E. coli ATCC 25922 = test: Antimicrobial activity, agar dilution method; type: cell-based; settings: Escherichia coli, ATCC25922
How it was run: as §1

[5] = system: C. diphtheriae NCTC 10356; test: Antimicrobial activity, agar dilution method; type: cell-based; settings: Corynebacterium diphtheriae, NCTC10356
How it was run: as §1

S. aureus ATCC 29213 = test: Antimicrobial activity, agar dilution method; type: cell-based; settings: Staphylococcus aureus, ATCC29213
How it was run: as §1

[6] = Antioxidant activity, DPPH radical scavenging assay; type: biochemical; settings: read-out: RSA IC50, 30 min, 517 nm
How it was run: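 Sample solution (test compound, 1 mg/mL in DMSO) was mixed with 0.1 mM DPPH in methanol and kept 30 min in the dark. Absorbance was read at 517 nm. Radical scavenging activity (%) = [1 − Abs(sample)/Abs(control)] × 100. α-Tocopherol was the positive control.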

C. freundii = test: Antimicrobial activity, agar dilution method; type: cell-based; settings: Citrobacter freundii
How it was run: as §1

A. hydrophila = test: Antimicrobial activity, agar dilution method; type: cell-based; settings: Aeromonas hydrophila
How it was run: as §1

E. faecalis ATCC 33186 = test: Antimicrobial activity, agar dilution method; type: cell-based; settings: Enterococcus faecalis, ATCC33186
How it was run: as §1

Gram-negative bacteria = test: Antimicrobial activity, agar dilution method, summarised over the group; type: cell-based
How it was run: as §1

P. stutzeri ATCC 17587 = test: Antimicrobial activity, agar dilution method; type: cell-based, Pseudomonas stutzeri; settings: Stutzerimonas stutzeri, ATCC17587
How it was run: as §1

[7] = system: S. Typhimurium ATCC 13311; test: Antimicrobial activity, agar dilution method; type: cell-based; settings: Salmonella enterica, ATCC13311|TYPHIMURIUM
How it was run: as §1

S. cerevisiae ATCC 2601 = test: Antimicrobial activity, agar dilution method; type: cell-based; settings: Saccharomyces cerevisiae, ATCC2601
How it was run: as §1

C. albicans ATCC 90028 = test: Antimicrobial activity, agar dilution method; type: cell-based; settings: Candida albicans, ATCC90028
How it was run: as §1

M. morganii = test: Antimicrobial activity, agar dilution method; type: cell-based; settings: Morganella morganii
How it was run: as §1

diploid fungi and yeast = test: Antimicrobial activity, agar dilution method, summarised over the group; type: cell-based, Candida albicans; settings: Saccharomyces cerevisiae, ATCC2601|ATCC90028
How it was run: as §1

S. dysenteriae = test: Antimicrobial activity, agar dilution method; type: cell-based; settings: Shigella dysenteriae
How it was run: as §1

E. faecalis ATCC 29212 = test: Antimicrobial activity, agar dilution method; type: cell-based; settings: Enterococcus faecalis, ATCC29212
How it was run: as §1

[8] = system: S. epidermidis ATCC 12228; test: Antimicrobial activity, agar dilution method; type: cell-based; settings: Staphylococcus epidermidis, ATCC12228
How it was run: as §1

P. shigelloides = test: Antimicrobial activity, agar dilution method; type: cell-based; settings: Plesiomonas shigelloides
MRC-5 cell line = settings: read-out: Cytotoxicity IC50; MRC-5 cells, MTT; cited from earlier work
Gram-positive bacteria = test: Antimicrobial activity, agar dilution method, summarised over the group; type: cell-based
How it was run: as §1

[9] = system: twenty-seven strains of microorganisms; type: cell-based; settings: Saccharomyces cerevisiae
How it was run: as §1

[10] = read-out: SOD (superoxide dismutase) activity IC50; cited from earlier work
[11] = Pseudomonas aeruginosa, ATCC27853

Compound	MIC (S. aureus ATCC 25923) [µM]	MIC [1] [µM]	MIC [2] [µM]	MIC (S. Enteritidis) [µM]	MIC (S. marcescens ATCC 8100) [µM]	MIC (M. luteus ATCC 10240) [µM]	MIC (L. monocytogenes) [µM]	MIC (B. subtilis ATCC 6633) [µM]	MIC [3] [µM]	MIC [4] [µM]	MIC (P. aeruginosa ATCC 27853; [11]) [µM]	MIC (B. cereus) [µM]	MIC (E. coli ATCC 25922) [µM]	MIC [5] [µM]	MIC (S. aureus ATCC 29213) [µM]	IC50 [6] [µM]	MIC (C. freundii) [µM]	MIC (A. hydrophila) [µM]	MIC (E. faecalis ATCC 33186) [µM]	MIC (P. stutzeri ATCC 17587) [µM]	further results
Nc1ccc(O)c2ncccc12 [5-amino-8HQ (8), 5-Amino-8-hydroxyquinoline]	275 (≈ 44 µg/mL)	1100 (≈ 176 µg/mL)	549 (≈ 88 µg/mL)	1100 (≈ 176 µg/mL)	1100 (≈ 176 µg/mL)	275 (≈ 44 µg/mL)	275 (≈ 44 µg/mL)	275 (≈ 44 µg/mL)	1100 (≈ 176 µg/mL)	1100 (≈ 176 µg/mL)	1100 (≈ 176 µg/mL)	275 (≈ 44 µg/mL)	1100 (≈ 176 µg/mL)	1100 (≈ 176 µg/mL)	275 (≈ 44 µg/mL)	8.71	1100 (≈ 176 µg/mL)	275 (≈ 44 µg/mL)	1100 (≈ 176 µg/mL)	1100 (≈ 176 µg/mL)	IC50 at 48 h (Cytotoxicity, MTT assay): 22.1 ± 1.02 µM; MIC (Gram-negative bacteria): 1100 µM (≈ 176 µg/mL); MIC [7]: 1100 µM (≈ 176 µg/mL); MIC (S. cerevisiae ATCC 2601): 1100 µM (≈ 176 µg/mL); MIC (C. albicans ATCC 90028): 1100 µM (≈ 176 µg/mL); MIC (M. morganii): 1100 µM (≈ 176 µg/mL); MIC (diploid fungi and yeast): ≥ 645 µM; MIC (S. dysenteriae): 1100 µM (≈ 176 µg/mL); MIC (E. faecalis ATCC 29212): 1100 µM (≈ 176 µg/mL); MIC [8]: 275 µM (≈ 44 µg/mL); MIC (P. shigelloides; P. shigelloides, agar dilution): 1100 µM (≈ 176 µg/mL)
Oc1cccc2cccnc12 [8HQ (1), 8-Hydroxyquinoline]	6.89 (≈ 1 µg/mL)	882 (≈ 128 µg/mL)	55.1 (≈ 8 µg/mL)	882 (≈ 128 µg/mL)	220 (≈ 32 µg/mL)	13.8 (≈ 2 µg/mL)	3.44 (≈ 0.499 µg/mL)	6.89 (≈ 1 µg/mL)	882 (≈ 128 µg/mL)	220 (≈ 32 µg/mL)	> 1760	13.8 (≈ 2 µg/mL)	220 (≈ 32 µg/mL)	13.8 (≈ 2 µg/mL)	6.89 (≈ 1 µg/mL)	615	220 (≈ 32 µg/mL)	110 (≈ 16 µg/mL)	13.8 (≈ 2 µg/mL)	220 (≈ 32 µg/mL)	IC50 (MRC-5 cell line): 6.27 µM; MIC (Gram-positive bacteria): 3.44 to 13.8 µM (≈ 0.499 to 2 µg/mL); MIC (P. aeruginosa ATCC 27853; P. aeruginosa ATCC 27853, agar dilution): >1763.57 µM; MIC [9]: 3.44 to 13.8 µM (≈ 0.499 to 2 µg/mL); IC50 [10]: 91.8 µM; MIC (Gram-negative bacteria): 110 to 882 µM (≈ 16 to 128 µg/mL); MIC (Gram-negative bacteria; [11]): 13.8 to 882 µM (≈ 2 to 128 µg/mL); MIC [7]: 220 µM (≈ 32 µg/mL); MIC (S. cerevisiae ATCC 2601): 13.8 µM (≈ 2 µg/mL); MIC (C. albicans ATCC 90028): 13.8 µM (≈ 2 µg/mL); MIC (M. morganii): 882 µM (≈ 128 µg/mL); MIC (S. dysenteriae): 220 µM (≈ 32 µg/mL); MIC (E. faecalis ATCC 29212): 13.8 µM (≈ 2 µg/mL); MIC [8]: 6.89 µM (≈ 1 µg/mL); MIC (P. shigelloides): 13.8 µM (≈ 2 µg/mL)
Oc1c(I)cc(Cl)c2cccnc12 [CQ (6), clioquinol]	26.2 (≈ 8 µg/mL)	> 838	26.2 (≈ 8 µg/mL)	105 (≈ 32 µg/mL)	26.2 (≈ 8 µg/mL)	26.2 (≈ 8 µg/mL)	26.2 (≈ 8 µg/mL)	26.2 (≈ 8 µg/mL)	> 838	26.2 (≈ 8 µg/mL)	> 838	26.2 (≈ 8 µg/mL)	26.2 (≈ 8 µg/mL)	26.2 (≈ 8 µg/mL)	26.2 (≈ 8 µg/mL)	366	419 (≈ 128 µg/mL)	26.2 (≈ 8 µg/mL)	26.2 (≈ 8 µg/mL)	105 (≈ 32 µg/mL)	MIC (Gram-positive bacteria): 26.2 µM (≈ 8 µg/mL); IC50 at 48 h (Cytotoxicity, MTT assay): 76.17 ± 0.23 µM; MIC [7]: 838 µM (≈ 256 µg/mL); MIC (S. cerevisiae ATCC 2601): 26.2 µM (≈ 8 µg/mL); MIC (C. albicans ATCC 90028): 26.2 µM (≈ 8 µg/mL); MIC (M. morganii): 838 µM (≈ 256 µg/mL); MIC (S. dysenteriae): 838 µM (≈ 256 µg/mL); MIC (E. faecalis ATCC 29212): 26.2 µM (≈ 8 µg/mL); MIC [8]: 26.2 µM (≈ 8 µg/mL); MIC (P. shigelloides; P. shigelloides, agar dilution): 26.2 µM (≈ 8 µg/mL)
Oc1ccc(Cl)c2cccnc12 [Cloxyquin (3), cloxyquin]	89.1 (≈ 16 µg/mL)	713 (≈ 128 µg/mL)	89.1 (≈ 16 µg/mL)	178 (≈ 32 µg/mL)	89.1 (≈ 16 µg/mL)	22.3 (≈ 4 µg/mL)	5.57 (≈ 1 µg/mL)	22.3 (≈ 4 µg/mL)	713 (≈ 128 µg/mL)	178 (≈ 32 µg/mL)	> 1430	44.5 (≈ 8 µg/mL)	89.1 (≈ 16 µg/mL)	22.3 (≈ 4 µg/mL)	89.1 (≈ 16 µg/mL)	1050	178 (≈ 32 µg/mL)	44.5 (≈ 8 µg/mL)	89.1 (≈ 16 µg/mL)	178 (≈ 32 µg/mL)	MIC (Gram-positive bacteria): 5.57 to 89.1 µM (≈ 1 to 16 µg/mL); IC50 at 48 h (Cytotoxicity, MTT assay): 81.7 ± 0.96 µM; MIC [7]: 178 µM (≈ 32 µg/mL); MIC (S. cerevisiae ATCC 2601): 89.1 µM (≈ 16 µg/mL); MIC (C. albicans ATCC 90028): 178 µM (≈ 32 µg/mL); MIC (M. morganii): 178 µM (≈ 32 µg/mL); MIC (S. dysenteriae): 178 µM (≈ 32 µg/mL); MIC (E. faecalis ATCC 29212): 89.1 µM (≈ 16 µg/mL); MIC [8]: 22.3 µM (≈ 4 µg/mL); MIC (P. shigelloides; P. shigelloides, agar dilution): 11.1 µM (≈ 2 µg/mL)
